According to ChEMBL document CHEMBL4425110, “ICI 56,780 Optimization: Structure-Activity Relationship Studies of 7-(2-Phenoxyethoxy)-4(1H)-quinolones with Antimalarial Activity” (J Med Chem, 2016):
The source made the active and inactive calls. The rule behind the calls is not given here.

Tests used:
Plasmodium falciparum [1] = assay: Antimalarial activity against Plasmodium falciparum W2; type: functional, organism-based
Plasmodium falciparum [2] = assay: Antimalarial activity against Plasmodium falciparum TM90-C2B; type: functional, organism-based
Plasmodium berghei [3] = assay: Antimalarial activity against Plasmodium berghei; type: functional, organism-based
Method in brief: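 In vitro liver-stage (exoerythrocytic) assay against P. berghei; the value is the EC50 (nM).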

J774 = assay: Cytotoxicity against mouse J774 cells; type: cell-based
[4] = Liver blood index, ratio of EC50 for Plasmodium falciparum W2 to EC50 for Plasmodium berghei; type: functional
Method in brief: (§1)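 Liver-stage EC50 measured in vitro against P. berghei. Liver blood index is the blood-stage EC50 divided by the P. berghei EC50, using either W2 or TM90-C2B as the blood-stage strain.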

[5] = Liver blood index, ratio of EC50 for Plasmodium falciparum TM90-C2B to EC50 for Plasmodium berghei; type: functional; method in brief: as §1
Plasmodium berghei [6] = assay: Antimalarial activity against Plasmodium berghei infected in mouse assessed as inhibition of parasitemia at 50 mg/kg, po administered as single dose measured on day 6 post drug exposure relative to untreated control; type: functional; conditions: 144 h
Method in brief: (§2)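 Two infected mice per compound were each given a single oral dose of 50 mg/kg, suspended in PEG400, on day 1 post-exposure. Parasitemia was assessed on days 3 and 6 post-exposure.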

Plasmodium falciparum [7] = assay: Resistance index, ratio of EC50 for Plasmodium falciparum TM90-C2B to EC50 for Plasmodium falciparum W2; type: functional
Plasmodium berghei [8] = assay: Antimalarial activity against Plasmodium berghei infected in mouse assessed as inhibition of parasitemia at 50 mg/kg, po administered as single dose measured on day 3 post drug exposure relative to untreated control; type: functional; conditions: 72 h; method in brief: as §2
Plasmodium berghei [9] = assay: Antimalarial activity against GFP expressing Plasmodium berghei infected in mouse assessed as inhibition of parasitemia at 10 mg/kg, po administered on days 3, 4 and 5 and measured on day 6 post drug exposure by Giemsa staining based modified Thompson test; type: functional; conditions: 144 h
Plasmodium berghei [10] = assay: Antimalarial activity against GFP expressing Plasmodium berghei infected in mouse assessed as average time for mouse death at 10 mg/kg, po administered on days 3, 4 and 5 and measured on day 6 post drug exposure by Giemsa staining based modified Thompson test; type: functional
Plasmodium berghei [11] = assay: Antimalarial activity against GFP expressing Plasmodium berghei infected in mouse assessed as inhibition of parasitemia at 10 mg/kg, po administered on days 3, 4 and 5 and measured on day 13 post drug exposure by Giemsa staining based modified Thompson test; type: functional, organism-based
[12] = Solubility in pH 6.5 buffer by HPLC based UV spectroscopy; type: physicochemical

Structure (SMILES) | EC50 (Plasmodium falciparum [1]) [nM] | EC50 (Plasmodium falciparum [2]) [nM] | EC50 (Plasmodium berghei [3]) [nM] | EC50 (J774) [µM] | Ratio EC50 [4] | Ratio EC50 [5] | inhibition in vivo at 50 mg/kg (Plasmodium berghei [6]) [%] | Ratio EC50 (Plasmodium falciparum [7]) | inhibition in vivo at 50 mg/kg (Plasmodium berghei [8]) [%] | inhibition in vivo at 10 mg/kg (Plasmodium berghei [9]) [%] | Time (Plasmodium berghei [10]) [days] | Activity (Plasmodium berghei [11]) | solubility [12] [µM]
COC(=O)c1c[nH]c2ccc(OCc3ccccc3)cc2c1=O | 11.6 | 1100 | 127 | 7.59 | 0.091 | 8.66 | < 1 | – | – | – | – | – | –
COC(=O)c1c[nH]c2cc(OCCOc3ccccc3)c(Cl)cc2c1=O | 9.93 | 617 | 0.063 | > 20 | 158 | 9790 | < 1 | 62.1 | < 1 | – | – | – | –
COC(=O)c1c[nH]c2cc(OCCCc3ccccc3)ccc2c1=O | 0.711 | > 784 | 5.26 | 1.48 | 0.14 | – | 47.1 | >1100 | 69.2 | – | – | – | –
COC(=O)c1c[nH]c2cc(Oc3ccccc3)ccc2c1=O | 16.6 | 1950 | 110 | 9.12 | 0.15 | 17.7 | 29.8 | 117 | 40 | – | – | – | –
CCCCc1cc2c(=O)c(CC)c[nH]c2cc1OCCOc1ccccc1 | 0.44 | 1.92 | 2.65 | 0.36 | 0.166 | 0.725 | 17.7 | 4.36 | 69.2 | – | – | – | –
CCCCc1cc2c(=O)c(C(=O)OC)c[nH]c2cc1OCCOc1ccccc1 | 0.039 | 7.89 | 0.052 | > 20 | 0.75 | 152 | 49 | 202 | 76.9 | < 1 | 13 | – | –
CCCCc1cc2c(=O)c(Br)c(C)[nH]c2cc1OCCOc1ccccc1 | 2.6 | 12.2 | 2.12 | > 10 | 1.23 | 5.75 | 49.5 | 4.69 | 100 | 61 | 13 | inactive | –
COC(=O)c1c[nH]c2cc(OCCc3ccccc3)ccc2c1=O | 139 | 7740 | – | 17.2 | – | – | < 1 | 55.7 | 60 | – | – | – | –
CCCCc1cc2c(=O)c(I)c(C)[nH]c2cc1OCCOc1ccccc1 | 0.867 | 5.87 | – | – | – | – | 19.6 | 6.77 | 53.9 | – | – | – | –
O=C1C(O)=C([C@H]2CC[C@H](c3ccc(Cl)cc3)CC2)C(=O)c2ccccc21 [ATOVAQUONE] | – | – | – | – | – | – | – | – | – | – | 30 | – | –
CCCCc1cc2c(=O)c(C(=O)NCCO)c[nH]c2cc1OCCOc1ccccc1 | 253 | 5890 | 12.8 | > 20 | 19.8 | 460 | < 1 | 23.3 | 40 | – | – | – | > 20
COC(=O)c1c[nH]c2ccc(OCCCc3ccccc3)cc2c1=O | 14.4 | 3670 | 11.1 | 17.1 | 1.3 | 331 | < 1 | 255 | 76.9 | – | – | – | –
COC(=O)c1c[nH]c2ccc(OCCc3ccccc3)cc2c1=O | 24.6 | 3050 | 6.97 | 2.2 | 3.53 | 438 | < 1 | 124 | 7.69 | – | – | – | –
